In brackets after ≈: the same amount, converted by molar mass.
Experiments:
Pseudomonas aeruginosa [1] = experiment: Antibacterial activity against Pseudomonas aeruginosa PAO1 by twofold serial dilution method; assay type: functional
How it was run: (§1)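 MIC by twofold serial dilution in Mueller-Hinton agar with adjusted Ca2+ and Mg2+, spotted with a Steers multiple inoculator at about 10^4 CFU per spot. Plates were incubated at 37°C and read visually at 18 and 24 h. Values are modal MICs of three independent determinations.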

Pseudomonas aeruginosa [2] = experiment: Antibacterial activity against Pseudomonas aeruginosa FE60 by twofold serial dilution method; assay type: functional; how it was run: as §1
Pseudomonas aeruginosa [3] = experiment: Antibacterial activity against Pseudomonas aeruginosa EryR by twofold serial dilution method; assay type: functional; how it was run: as §1
Pseudomonas aeruginosa [4] = experiment: Antibacterial activity against Pseudomonas aeruginosa FK06 by twofold serial dilution method; assay type: functional; how it was run: as §1
Pseudomonas aeruginosa [5] = experiment: Antibacterial activity against Pseudomonas aeruginosa 3308 by twofold serial dilution method; assay type: functional
How it was run: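 MIC by serial twofold agar dilution in cation-adjusted Mueller-Hinton agar, about 10^4 CFU per spot applied with Steers multiple inoculator; plates at 37°C, read visually at 18 and 24 h. Modal values of three independent determinations. For pNF225 carriers, 150 μg/ml ticarcillin was added to growth cultures.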

Pseudomonas aeruginosa [6] = experiment: Antibacterial activity against Pseudomonas aeruginosa 1956 by twofold serial dilution method; assay type: functional; how it was run: as §1
Pseudomonas aeruginosa [7] = experiment: microbe, parasite or virus in culture; settings: 2439
Pseudomonas aeruginosa [8] = experiment: microbe, parasite or virus in culture; settings: 2126
[9] = system: Pseudomonas aeruginosa PAO1; experiment: Activity of beta-lactamase AmpC in Pseudomonas aeruginosa PAO1 by spectrophotometry
How it was run: (§2)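 Crude French press lysates tested spectrophotometrically with nitrocefin; activity in nmol nitrocefin·min−1·mg protein−1. Induced activity obtained by adding 50 μg/ml cefoxitin to MHB culture 3 h before end of incubation; uninduced without. Triplicate measurements per strain; run-to-run variation under 15%.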

Pseudomonas aeruginosa [10] = experiment: Activity of beta-lactamase AmpC in Pseudomonas aeruginosa EryR by spectrophotometry; how it was run: as §2
Pseudomonas aeruginosa [11] = experiment: Activity of beta-lactamase AmpC in Pseudomonas aeruginosa 3308 by spectrophotometry; how it was run: as §2
Pseudomonas aeruginosa [12] = experiment: Activity of beta-lactamase AmpC in Pseudomonas aeruginosa 2439 by spectrophotometry; how it was run: as §2
Pseudomonas aeruginosa [13] = experiment: Activity of beta-lactamase AmpC in Pseudomonas aeruginosa 2126 by spectrophotometry; how it was run: as §2
Pseudomonas aeruginosa [14] = experiment: Activity of beta-lactamase AmpC in Pseudomonas aeruginosa 1956 by spectrophotometry; how it was run: as §2
Pseudomonas aeruginosa [15] = experiment: Antibacterial activity against Pseudomonas aeruginosa EryR harboring pNF225 carrying nfxB by twofold serial dilution method; assay type: functional
How it was run: (§3)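 nfxB plasmid pNF225 was electroporated into the strains and kept by adding 150 μg/ml ticarcillin to growth media. MIC by twofold serial dilution in cation-adjusted Mueller-Hinton agar, about 10^4 CFU per spot by Steers inoculator, at 37°C. Plates were read visually at 18 and 24 h. Values are modal MICs of three independent determinations.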

Pseudomonas aeruginosa [16] = experiment: Antibacterial activity against Pseudomonas aeruginosa FK06 harboring pNF225 carrying nfxB by twofold serial dilution method; assay type: functional; how it was run: as §3
Pseudomonas aeruginosa [17] = experiment: Antibacterial activity against Pseudomonas aeruginosa 3308 harboring pNF225 carrying nfxB by twofold serial dilution method; assay type: functional; how it was run: as §3
Pseudomonas aeruginosa [18] = experiment: Antibacterial activity against Pseudomonas aeruginosa 2439 harboring pNF225 carrying nfxB by twofold serial dilution method; assay type: functional; how it was run: as §3
Pseudomonas aeruginosa [19] = experiment: Antibacterial activity against Pseudomonas aeruginosa 2126 harboring pNF225 carrying nfxB by twofold serial dilution method; assay type: functional; how it was run: as §3
Pseudomonas aeruginosa [20] = experiment: Antibacterial activity against Pseudomonas aeruginosa 1956 harboring pNF225 carrying nfxB by twofold serial dilution method; assay type: functional; how it was run: as §3

CO/N=C(\C(=O)N[C@@H]1C(=O)N2C(C(=O)[O-])=C(C[N+]3(C)CCCC3)CS[C@H]12)c1csc(N)n1
MIC (Pseudomonas aeruginosa [1]): 2 µg/mL (≈ 4.16 µM) | MIC (Pseudomonas aeruginosa [2]): 2 µg/mL (≈ 4.16 µM) | MIC (Pseudomonas aeruginosa [3]): 8 µg/mL (≈ 16.6 µM) | MIC (Pseudomonas aeruginosa [4]): 8 µg/mL (≈ 16.6 µM) | MIC (Pseudomonas aeruginosa [5]): 4 µg/mL (≈ 8.32 µM) | MIC (Pseudomonas aeruginosa [6]): 2 µg/mL (≈ 4.16 µM) | MIC (Pseudomonas aeruginosa [7]): 8 µg/mL (≈ 16.6 µM) | MIC (Pseudomonas aeruginosa [8]): 8 µg/mL (≈ 16.6 µM)

O=C(Cc1cccs1)N[C@@H]1C(=O)N2C(C(=O)O)=C(/C=C/c3ccc([N+](=O)[O-])cc3[N+](=O)[O-])CS[C@H]12
Activity [9]: 1820 nmol/min/mg | Activity (Pseudomonas aeruginosa [10]): 3110 nmol/min/mg | Activity (Pseudomonas aeruginosa [11]): 2670 nmol/min/mg | Activity (Pseudomonas aeruginosa [12]): 2680 nmol/min/mg | Activity (Pseudomonas aeruginosa [13]): 5140 nmol/min/mg | Activity (Pseudomonas aeruginosa [14]): 4550 nmol/min/mg

NCC[C@H](O)C(=O)N[C@@H]1C[C@H](N)[C@@H](O[C@H]2O[C@H](CN)[C@@H](O)[C@H](O)[C@H]2O)[C@H](O)[C@H]1O[C@H]1O[C@H](CO)[C@@H](O)[C@H](N)[C@H]1O [AMIKACIN]
MIC (Pseudomonas aeruginosa [1]): 4 µg/mL (≈ 6.83 µM) | MIC (Pseudomonas aeruginosa [2]): 1 µg/mL (≈ 1.71 µM) | MIC (Pseudomonas aeruginosa [3]): 2 µg/mL (≈ 3.42 µM) | MIC (Pseudomonas aeruginosa [15]): 8 µg/mL (≈ 13.7 µM) | MIC (Pseudomonas aeruginosa [4]): 1 µg/mL (≈ 1.71 µM) | MIC (Pseudomonas aeruginosa [16]): 1 µg/mL (≈ 1.71 µM) | MIC (Pseudomonas aeruginosa [5]): 0.5 µg/mL (≈ 0.854 µM) | MIC (Pseudomonas aeruginosa [17]): 1 µg/mL (≈ 1.71 µM) | MIC (Pseudomonas aeruginosa [18]): 2 µg/mL (≈ 3.42 µM) | MIC (Pseudomonas aeruginosa [19]): 2 µg/mL (≈ 3.42 µM) | MIC (Pseudomonas aeruginosa [6]): 1 µg/mL (≈ 1.71 µM) | MIC (Pseudomonas aeruginosa [20]): 2 µg/mL (≈ 3.42 µM) | MIC (Pseudomonas aeruginosa [7]): 1 µg/mL (≈ 1.71 µM) | MIC (Pseudomonas aeruginosa [8]): 1 µg/mL (≈ 1.71 µM)

C[C@H]1[C@H](NC(=O)/C(=N\OC(C)(C)C(=O)O)c2csc(N)n2)C(=O)N1S(=O)(=O)O [AZTREONAM]
MIC (Pseudomonas aeruginosa [2]): 4 µg/mL (≈ 9.19 µM) | MIC (Pseudomonas aeruginosa [3]): 1 µg/mL (≈ 2.3 µM) | MIC (Pseudomonas aeruginosa [4]): 1 µg/mL (≈ 2.3 µM) | MIC (Pseudomonas aeruginosa [16]): 4 µg/mL (≈ 9.19 µM) | MIC (Pseudomonas aeruginosa [5]): 1 µg/mL (≈ 2.3 µM) | MIC (Pseudomonas aeruginosa [17]): 4 µg/mL (≈ 9.19 µM) | MIC (Pseudomonas aeruginosa [6]): 1 µg/mL (≈ 2.3 µM) | MIC (Pseudomonas aeruginosa [7]): 1 µg/mL (≈ 2.3 µM) | MIC (Pseudomonas aeruginosa [8]): 1 µg/mL (≈ 2.3 µM)

O=C(N[C@H](CO)[C@H](O)c1ccc([N+](=O)[O-])cc1)C(Cl)Cl [CHLORAMPHENICOL]
MIC (Pseudomonas aeruginosa [1]): 64 µg/mL (≈ 198 µM) | MIC (Pseudomonas aeruginosa [2]): 64 µg/mL (≈ 198 µM) | MIC (Pseudomonas aeruginosa [3]): 128 µg/mL (≈ 396 µM) | MIC (Pseudomonas aeruginosa [15]): 32 µg/mL (≈ 99 µM) | MIC (Pseudomonas aeruginosa [4]): 128 µg/mL (≈ 396 µM) | MIC (Pseudomonas aeruginosa [16]): 64 µg/mL (≈ 198 µM) | MIC (Pseudomonas aeruginosa [5]): 128 µg/mL (≈ 396 µM) | MIC (Pseudomonas aeruginosa [17]): 64 µg/mL (≈ 198 µM) | MIC (Pseudomonas aeruginosa [18]): 64 µg/mL (≈ 198 µM) | MIC (Pseudomonas aeruginosa [19]): 32 µg/mL (≈ 99 µM) | MIC (Pseudomonas aeruginosa [6]): 128 µg/mL (≈ 396 µM) | MIC (Pseudomonas aeruginosa [20]): 64 µg/mL (≈ 198 µM) | MIC (Pseudomonas aeruginosa [7]): 128 µg/mL (≈ 396 µM) | MIC (Pseudomonas aeruginosa [8]): 128 µg/mL (≈ 396 µM)

O=C(O)c1cn(C2CC2)c2cc(N3CCNCC3)c(F)cc2c1=O [CIPROFLOXACIN]
MIC (Pseudomonas aeruginosa [2]): 0.12 µg/mL (≈ 0.362 µM) | MIC (Pseudomonas aeruginosa [17]): 0.12 µg/mL (≈ 0.362 µM) | MIC (Pseudomonas aeruginosa [6]): 1 µg/mL (≈ 3.02 µM)

C[C@@H](O)[C@H]1C(=O)N2C(C(=O)O)=C(SCCNC=N)C[C@H]12 [IMIPENEM ANHYDROUS]
MIC (Pseudomonas aeruginosa [1]): 2 µg/mL (≈ 6.68 µM) | MIC (Pseudomonas aeruginosa [2]): 2 µg/mL (≈ 6.68 µM) | MIC (Pseudomonas aeruginosa [3]): 0.5 µg/mL (≈ 1.67 µM) | MIC (Pseudomonas aeruginosa [15]): 2 µg/mL (≈ 6.68 µM) | MIC (Pseudomonas aeruginosa [4]): 0.5 µg/mL (≈ 1.67 µM) | MIC (Pseudomonas aeruginosa [16]): 2 µg/mL (≈ 6.68 µM) | MIC (Pseudomonas aeruginosa [5]): 0.12 µg/mL (≈ 0.401 µM) | MIC (Pseudomonas aeruginosa [17]): 2 µg/mL (≈ 6.68 µM) | MIC (Pseudomonas aeruginosa [18]): 2 µg/mL (≈ 6.68 µM) | MIC (Pseudomonas aeruginosa [19]): 1 µg/mL (≈ 3.34 µM) | MIC (Pseudomonas aeruginosa [6]): 2 µg/mL (≈ 6.68 µM) | MIC (Pseudomonas aeruginosa [20]): 4 µg/mL (≈ 13.4 µM) | MIC (Pseudomonas aeruginosa [7]): 0.5 µg/mL (≈ 1.67 µM) | MIC (Pseudomonas aeruginosa [8]): 0.5 µg/mL (≈ 1.67 µM)

CC1(C)S[C@@H]2[C@H](NC(=O)[C@H](C(=O)O)c3ccsc3)C(=O)N2[C@H]1C(=O)O [TICARCILLIN]
MIC (Pseudomonas aeruginosa [1]): 16 µg/mL (≈ 41.6 µM) | MIC (Pseudomonas aeruginosa [2]): 16 µg/mL (≈ 41.6 µM) | MIC (Pseudomonas aeruginosa [3]): 2 µg/mL (≈ 5.2 µM) | MIC (Pseudomonas aeruginosa [4]): 4 µg/mL (≈ 10.4 µM) | MIC (Pseudomonas aeruginosa [5]): 2 µg/mL (≈ 5.2 µM) | MIC (Pseudomonas aeruginosa [6]): 8 µg/mL (≈ 20.8 µM) | MIC (Pseudomonas aeruginosa [7]): 4 µg/mL (≈ 10.4 µM) | MIC (Pseudomonas aeruginosa [8]): 4 µg/mL (≈ 10.4 µM)

NC[C@H]1O[C@H](O[C@H]2[C@H](O)[C@@H](O[C@H]3O[C@H](CO)[C@@H](O)[C@H](N)[C@H]3O)[C@H](N)C[C@@H]2N)[C@H](N)C[C@@H]1O [TOBRAMYCIN]
MIC (Pseudomonas aeruginosa [1]): 0.5 µg/mL (≈ 1.07 µM) | MIC (Pseudomonas aeruginosa [2]): 0.25 µg/mL (≈ 0.535 µM) | MIC (Pseudomonas aeruginosa [3]): 0.25 µg/mL (≈ 0.535 µM) | MIC (Pseudomonas aeruginosa [15]): 1 µg/mL (≈ 2.14 µM) | MIC (Pseudomonas aeruginosa [4]): 0.25 µg/mL (≈ 0.535 µM) | MIC (Pseudomonas aeruginosa [16]): 0.25 µg/mL (≈ 0.535 µM) | MIC (Pseudomonas aeruginosa [5]): 0.12 µg/mL (≈ 0.257 µM) | MIC (Pseudomonas aeruginosa [17]): 0.25 µg/mL (≈ 0.535 µM) | MIC (Pseudomonas aeruginosa [18]): 0.5 µg/mL (≈ 1.07 µM) | MIC (Pseudomonas aeruginosa [19]): 0.5 µg/mL (≈ 1.07 µM) | MIC (Pseudomonas aeruginosa [6]): 0.25 µg/mL (≈ 0.535 µM) | MIC (Pseudomonas aeruginosa [20]): 0.5 µg/mL (≈ 1.07 µM) | MIC (Pseudomonas aeruginosa [7]): 0.25 µg/mL (≈ 0.535 µM) | MIC (Pseudomonas aeruginosa [8]): 0.25 µg/mL (≈ 0.535 µM)

GENTAMICIN
MIC (Pseudomonas aeruginosa [1]): 2 µg/mL | MIC (Pseudomonas aeruginosa [2]): 0.25 µg/mL | MIC (Pseudomonas aeruginosa [3]): 1 µg/mL | MIC (Pseudomonas aeruginosa [15]): 2 µg/mL | MIC (Pseudomonas aeruginosa [5]): 0.25 µg/mL | MIC (Pseudomonas aeruginosa [17]): 1 µg/mL | MIC (Pseudomonas aeruginosa [18]): 2 µg/mL | MIC (Pseudomonas aeruginosa [19]): 2 µg/mL | MIC (Pseudomonas aeruginosa [6]): 1 µg/mL | MIC (Pseudomonas aeruginosa [20]): 2 µg/mL
